Screening data deposited in PubChem BioAssay by The Scripps Research Institute Molecular Screening Center.
OX1R antag-1 – OX1R (human) antagonism; inhibition, % at 6.6 µM; 330,000 tested, 1.8% active; OX1R-expressing cells, FRET antagonist read-out; O43613; in the data active = inhibition mostly above about 38%, no sharp cut-off; inactive = mostly below about 40%;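 also: 0% = agonist challenge alone and 100% = reference antagonist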
GalR3 antagonist – blocks the human galanin receptor 3; O60755; HEK293 GalR3-CNG cAMP membrane potential fluorescence; galR3 body fused to GalR1 C-terminus; inhibition, % at 3 µM; 360,000 tested, 0.44% active;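 active = inhibition above the screen-wide average plus 3 SD, cut at about 13% in these data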;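 also: forskolin and galanin both at EC90 stimulate the cells; cAMP rise reported by CNG channel membrane potential dye signal; 0% = forskolin plus galanin with DMSO and 100% = forskolin alone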
Target sequence (O60755 1-299 limits assumed): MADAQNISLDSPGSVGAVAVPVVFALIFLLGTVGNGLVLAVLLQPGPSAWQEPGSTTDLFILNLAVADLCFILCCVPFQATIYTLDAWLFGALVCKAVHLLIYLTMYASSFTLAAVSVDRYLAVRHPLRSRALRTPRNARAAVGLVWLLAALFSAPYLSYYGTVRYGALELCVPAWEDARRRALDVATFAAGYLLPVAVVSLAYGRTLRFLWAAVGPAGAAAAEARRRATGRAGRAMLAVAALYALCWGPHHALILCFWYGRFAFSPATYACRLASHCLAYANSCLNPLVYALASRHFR
CHO parental Ca – counter-screen: ATP calcium response change in parental CHO cells; parental CHO-K1, ATP-induced calcium, Fluo-8 fluorescence; AID 463079; inhibition, % at 5.6 µM; 330,000 tested, 0.63% active;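 active = inhibition above that plate's mean sample inhibition plus 3 SD, cut at about 26% in these data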;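 also: 0% = ATP-challenged DMSO wells and 100% = DMSO wells without ATP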
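test system = CHO parental line | reagent = ATP stimulus | measured by = intracellular calcium via Fluo-8 no-wash fluorescent dye | control set = ATP and no-ATP DMSO wells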
GPR7 antagonist – antagonists of human GPR7 (neuropeptides B/W receptor 1); P48145; GPR7-expressing cells, fluorescence antagonist assay; inhibition, % at 4.4 µM; 290,000 tested, 1.1% active; in the data active = inhibition above about 16%, passing the limit was not always enough;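 also: cells stimulated with the agonist NPW; 0% = agonist with vehicle and 100% = vehicle without agonist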
Target sequence (P48145 whole entry, looked up): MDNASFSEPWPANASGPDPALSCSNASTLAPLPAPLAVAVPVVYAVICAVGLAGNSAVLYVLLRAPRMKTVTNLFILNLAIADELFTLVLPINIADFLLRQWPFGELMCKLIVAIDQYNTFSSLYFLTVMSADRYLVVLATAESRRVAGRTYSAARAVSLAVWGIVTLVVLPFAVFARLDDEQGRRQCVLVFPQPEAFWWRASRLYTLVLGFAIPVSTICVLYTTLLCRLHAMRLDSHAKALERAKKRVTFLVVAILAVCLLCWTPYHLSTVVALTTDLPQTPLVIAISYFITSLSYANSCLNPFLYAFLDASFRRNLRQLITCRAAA
OX1R antag-2 – antagonists of human orexin 1 receptor; CHO/OX1R cells, Fluo-8 calcium fluorescence, orexin A; inhibition, % at 5 µM; 330,000 tested, 0.43% active;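 active = inhibition above its plate's threshold, mean inhibition of all tested compounds on the plate plus 3 SD, cut at about 37% in these data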;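 also: 0% = orexin A challenge wells and 100% = SB-334867-A antagonist wells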
The depositor's hits bear a star. Sampled rows, rich in hits. Any-hit rate of the full collection: about 3.1%.

Screening CC(=O)c1ccc(Sc2nnc(C)s2)c([N+](=O)[O-])c1 returned OX1R antag-1 63*, GalR3 antagonist 0, CHO parental Ca -3, GPR7 antagonist 0 and OX1R antag-2 -4.
For N#C/C(=C/c1ccc(-c2cc([N+](=O)[O-])ccc2Cl)o1)C(N)=O the results were OX1R antag-1 54*, GalR3 antagonist -7, CHO parental Ca 9, GPR7 antagonist -2 and OX1R antag-2 14.
CC(C)Oc1ccc(CCN=C(N)N=C(N)N)cc1Cl was read as OX1R antag-1 1, GalR3 antagonist -7, CHO parental Ca -7, GPR7 antagonist 0 and OX1R antag-2 -15.
For C=CCn1c(O)c(N=NC(=O)CNC(=O)c2cccs2)c2ccccc21 the results were OX1R antag-1 40, GalR3 antagonist 6, CHO parental Ca -11, GPR7 antagonist -13 and OX1R antag-2 -13.
Cc1ccccc1C(=O)c1cccn1CC(=O)NC(C)c1ccc2c(c1)OCCO2 (stereo not given) was read as OX1R antag-1 22, GalR3 antagonist -3, CHO parental Ca -13, GPR7 antagonist -4 and OX1R antag-2 -22.
`COc1ccc(C(c2nnnn2C2CCCCC2)N2CCN(c3ccc(OC)cc3)CC2)cc1` (stereo not given) gave OX1R antag-1 29, GalR3 antagonist -3, CHO parental Ca -8, GPR7 antagonist -10 and OX1R antag-2 -9.
Cc1nn(C)c(C)c1/C=C(\C#N)C(N)=O was read as OX1R antag-1 5, GalR3 antagonist -3, CHO parental Ca -3, GPR7 antagonist 6 and OX1R antag-2 -9.
`Cc1c(O)ccc(C(=O)COc2ccccc2F)c1O` gave OX1R antag-1 37*, GalR3 antagonist -1, CHO parental Ca 5, GPR7 antagonist -7 and OX1R antag-2 7.
Screening CCN(CC)C(=O)c1cccc(-c2csc(C(C)(O)c3ccncc3)n2)c1 (stereo not given) returned GalR3 antagonist -1.
`COc1ccccc1C(=O)Nc1nc2ccc(S(C)(=O)=O)cc2s1` gave OX1R antag-1 41*, GalR3 antagonist -7, CHO parental Ca -10, GPR7 antagonist 1 and OX1R antag-2 1.
Cc1ccc2c(c1)sc(-c1ccc(N(C)C)cc1)[n+]2C was read as OX1R antag-1 40*, GalR3 antagonist 1, CHO parental Ca 42*, GPR7 antagonist 19 and OX1R antag-2 10.
CCN1C(=O)[C@H]2[C@@H](c3ccc(C)cc3)N3C(=O)N(c4ccccc4)C(=O)[C@@]3(Cc3ccc(Cl)cc3)[C@H]2C1=O was read as OX1R antag-1 63*, CHO parental Ca -14, GPR7 antagonist 15 and OX1R antag-2 -44.
`O=C(N[C@H]1C/C=C\C[C@H](CC(=O)N(CCO)Cc2ccccc2)C(=O)N[C@@H](c2ccccc2)COC1=O)OCC1c2ccccc2-c2ccccc21` gave OX1R antag-1 12, CHO parental Ca -25 and OX1R antag-2 -24.
Screening Cc1cccc(C)c1OCC(O)CN1CCc2ccccc2C1 (stereo not given) returned OX1R antag-1 12, GalR3 antagonist -2, CHO parental Ca -8 and OX1R antag-2 -29.
`NC(=O)c1ccc(SCC(=O)OCC(=O)N2CCN(C(=O)c3ccco3)CC2)c([N+](=O)[O-])c1` gave OX1R antag-1 58*, GalR3 antagonist 1, CHO parental Ca -8 and OX1R antag-2 -8.
For Cc1ccc(/C=N/Nc2nncn2N)cc1 the results were OX1R antag-1 43*, GalR3 antagonist -8, CHO parental Ca -4, GPR7 antagonist -10 and OX1R antag-2 1.
`CCN(CC)S(=O)(=O)c1ccc(N2CCc3ccccc3C2)nc1` gave OX1R antag-1 10, GalR3 antagonist -5, CHO parental Ca -13, GPR7 antagonist -10 and OX1R antag-2 -17.
`N#C/C(=C\c1ccc(Cl)c([N+](=O)[O-])c1)c1ccccn1` gave OX1R antag-1 71*, GalR3 antagonist -4, CHO parental Ca -20, GPR7 antagonist -6 and OX1R antag-2 -8.
Cc1ccc(C)c(S(=O)(=O)N2CCCC2CNC(=O)C(=O)NCc2ccco2)c1 (stereo not given) was read as OX1R antag-1 14, GalR3 antagonist -4, CHO parental Ca 2 and OX1R antag-2 -29.
Screening COc1ccccc1NC(=O)N(C)C[C@@H]1OCc2cnnn2CCCC(=O)N([C@H](C)CO)C[C@@H]1C returned GalR3 antagonist 1.
CCOC(=O)c1ccc(S(=O)(=O)N2CCC(C(=O)OCC)CC2)cc1 was read as OX1R antag-1 17, GalR3 antagonist -1, CHO parental Ca -2, GPR7 antagonist 10 and OX1R antag-2 -12.
`C/C(N)=C(/C#N)C(=O)CSc1nnnn1-c1ccc(C)cc1` gave OX1R antag-1 0, GalR3 antagonist -5, CHO parental Ca -2, GPR7 antagonist 15* and OX1R antag-2 -12.
For O=C(NC(Nc1nc2ccc([N+](=O)[O-])cc2s1)(C(F)(F)F)C(F)(F)F)c1ccccc1Cl the results were OX1R antag-1 90*, GalR3 antagonist 7, CHO parental Ca 33*, GPR7 antagonist 43* and OX1R antag-2 25.
Screening COc1cc(Cl)c(CN2CCC(CO)(CCOc3ccccc3)CC2)cc1OC returned OX1R antag-1 4, GalR3 antagonist -7, CHO parental Ca -17, GPR7 antagonist 3 and OX1R antag-2 -32.
Screening CC1C=CCC2C(=O)N(c3ccc(OC(=O)c4ccco4)cc3)C(=O)C12 (stereo not given) returned OX1R antag-1 19, GalR3 antagonist -3, CHO parental Ca -4, GPR7 antagonist 19* and OX1R antag-2 -10.
`O=c1[nH]c(/C=C/c2cccnc2)c([N+](=O)[O-])c(=O)[nH]1` gave OX1R antag-1 36, GalR3 antagonist 0, CHO parental Ca -8, GPR7 antagonist -4 and OX1R antag-2 -21.
CCN(CC)c1ccc(Nc2nc(N3CCOCC3)c3ccccc3n2)cc1 was read as OX1R antag-1 42*, GalR3 antagonist -6, CHO parental Ca 5, GPR7 antagonist -6 and OX1R antag-2 4.
`CS(=O)(=O)N1CCC(Oc2ccccc2C(=O)N2CCNC(=O)C2)CC1` gave OX1R antag-1 30, GalR3 antagonist -6, CHO parental Ca -4, GPR7 antagonist -3 and OX1R antag-2 -5.
For COc1ccc(-c2nc(-c3ccc(NC(=O)c4ccncc4)cc3)no2)cc1OC the results were OX1R antag-1 60*, CHO parental Ca 26, GPR7 antagonist -9 and OX1R antag-2 5.
For Fc1ccc(-n2nnnc2-c2cnc(-c3cccs3)nc2C(F)(F)F)cc1 the results were OX1R antag-1 83*, GalR3 antagonist -4, CHO parental Ca 51*, GPR7 antagonist -15 and OX1R antag-2 39.
CCOC(=O)N1CCN(C(=O)CSCC(=O)Nc2nc(-c3ccc(-c4ccccc4)cc3)cs2)CC1 was read as OX1R antag-1 48*, CHO parental Ca 91*, GPR7 antagonist -6 and OX1R antag-2 53*.
`O=C1CSC(c2ccccc2[N+](=O)[O-])N1c1cccc(F)c1` (stereo not given) gave OX1R antag-1 42, GalR3 antagonist -3, CHO parental Ca -11, GPR7 antagonist -4 and OX1R antag-2 -10.
